Reference: PMC6779328 (Bioorganic & medicinal chemistry, 2019)
Converted amounts (≈) assume the structure as drawn.

Legend:
[1] = system: MRSA ATCC BAA-44; assay: MIC by broth microdilution, MRSA BAA-44; type: cell-based, Staphylococcus aureus; details: MRSA BAA-44, compound alone
[2] = system: MSSA; assay: MIC, MSSA; type: cell-based, S. aureus
[3] = system: E.faecium 28977; assay: MIC, E.faecium 28977; type: cell-based
[4] = system: HeLa cells; assay: HeLa growth inhibition; type: cell-based, human
[5] = system: E.faecium HM-460; assay: MIC, E.faecium HM-460; type: cell-based
[6] = system: MRSA-252; assay: MIC, MRSA-252; type: cell-based, Staphylococcus aureus
[7] = system: B.subtilis NR-607; assay: MIC, B.subtilis NR-607; type: cell-based
[8] = system: MRSA ATCC BAA-44; assay: Minimum re-sensitizing concentration; type: cell-based, Staphylococcus aureus; details: MRSA BAA-44, cefazolin
In short: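 MRSA ATCC BAA-44. The test compound was combined with cefazolin, and the minimum resensitizing concentration (MRC) was reported in μg/mL. MIC alone was determined by standard CLSI broth microdilution. MIC and MRC values were confirmed in triplicate. RMA activity was expressed as the ratio MIC/MRC.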

[9] = Staphylococcus aureus, ATCCBAA44|BAA44|MRSA

| Compound | RMA activity (in words) [8] | also measured |
| --- | --- | --- |
| 1-((6-chloro-2-(6-chlorobenzo[d]thiazol-2-yl)-2,3,4,9-tetrahydro-1H-pyrido[3,4-b]indol-4-yl)methyl)guanidine hydrochloride [12g] | – | MIC [1]: 2 µg/mL; MIC [2]: 0.5 µg/mL; MIC [3]: 2 µg/mL; GI50 ([4]; 24 h): 14.1 µg/mL; MIC [5]: 4 µg/mL; MIC [6]: 2 µg/mL; MIC [7]: 2 µg/mL |
| 6-Chloro-N-[3-(trifluoromethyl)phenyl]-1,3,4,9-tetrahydro-2H-pyrido[3,4-b]indole-2-carbothioamide [5c] | – | MIC [1]: 2 µg/mL |
| Nc1cc(Cl)c2nc(N3CCc4c([nH]c5ccc(Cl)cc45)C3)sc2c1 [4ad, 4-Chloro-2-(6-chloro-1,3,4,9-tetrahydro-2H-pyrido[3,4-b]indol-2-yl)-1,3-benzothiazol-6-amine] | good RMA activities | – |
| Cl.NCC(=O)Nc1cc(Cl)c2nc(N3CCc4c([nH]c5ccc(Cl)cc45)C3)sc2c1 [4ae, 2-amino-N-(4-chloro-2-(6-chloro-1,3,4,9-tetrahydro-2H-pyrido[3,4-b]indol-2-yl)benzo[d]thiazol-6-yl)acetamide hydrochloride] | – | antibacterial activity, MIC (in words) [1]: excellent MICs |
| FC(F)(F)c1cccc2sc(N3CCc4c([nH]c5ccc(Cl)cc45)C3)nc12 [4af, 6-Chloro-2-[4-(trifluoromethyl)-1,3-benzothiazol-2-yl]-2,3,4,9-tetrahydro-1H-pyrido[3,4-b]indole] | good RMA activities | GI50 worse than R^9-Cl analog 4w [4]: 3 fold |
| CNc1cc(C(F)(F)F)c2nc(N3CCc4c([nH]c5ccc(Cl)cc45)C3)sc2c1 [4ai, 2-(6-Chloro-1,3,4,9-tetrahydro-2H-pyrido[3,4-b]indol-2-yl)-N-methyl-4-(trifluoromethyl)-1,3-benzothiazol-6-amine] | good RMA activities | – |
| Cl.NCCNc1cc(C(F)(F)F)c2nc(N3CCc4c([nH]c5ccc(Cl)cc45)C3)sc2c1 [4aj, N1-(2-(6-chloro-1,3,4,9-tetrahydro-2H-pyrido[3,4-b]indol-2-yl)-4-(trifluoromethyl)benzo[d]thiazol-6-yl)ethane-1,2-diamine hydrochloride] | – | antibacterial activity, MIC (in words) [1]: excellent MICs |
| Clc1ccc2[nH]c3c(c2c1)CCN(c1nc2ccccc2s1)C3 [4b, 2-(1,3-Benzothiazol-2-yl)-6-chloro-2,3,4,9-tetrahydro-1H-pyrido[3,4-b]indole] | no RMA activity | – |
| Cc1ccc2nc(N3CCc4c([nH]c5ccc(Cl)cc45)C3)sc2c1 [4c, 6-Chloro-2-(6-methyl-1,3-benzothiazol-2-yl)-2,3,4,9-tetrahydro-1H-pyrido[3,4-b]indole] | no RMA activity | – |
| Clc1ccc2[nH]c3c(c2c1)CCN(c1nc2ncccc2s1)C3 [4d, 6-Chloro-2-([1,3]thiazolo[4,5-b]pyridin-2-yl)-2,3,4,9-tetrahydro-1H-pyrido[3,4-b]indole] | abolished | – |
| FC(F)(F)c1cnc2nc(N3CCc4c([nH]c5ccc(Cl)cc45)C3)sc2c1 [4e, 6-Chloro-2-[6-(trifluoromethyl)[1,3]thiazolo[4,5-b]pyridin-2-yl]-2,3,4,9-tetrahydro-1H-pyrido[3,4-b]indole] | abolished | – |
| CCOC(=O)C1c2[nH]c3ccc(Cl)cc3c2CCN1c1nc2ccc(Cl)cc2s1 (stereo not shown) [4l, Ethyl 6-chloro-2-(6-chloro-1,3-benzothiazol-2-yl)-2,3,4,9-tetrahydro-1H-pyrido[3,4-b]indole-1-carboxylate] | abolished | – |
| COC(=O)C1Cc2c([nH]c3ccc(Cl)cc23)CN1c1nc2ccc(Cl)cc2s1 (stereo not shown) [4m, Methyl 6-chloro-2-(6-chloro-1,3-benzothiazol-2-yl)-2,3,4,9-tetrahydro-1H-pyrido[3,4-b]indole-3-carboxylate] | abolished | MIC [1]: >64 µg/mL |
| CCn1c2c(c3cc(Cl)ccc31)CCN(c1nc3ccc(Cl)cc3s1)C2 [4o, 6-Chloro-2-(6-chloro-1,3-benzothiazol-2-yl)-9-ethyl-2,3,4,9-tetrahydro-1H-pyrido[3,4-b]indole] | abolished | – |
| Clc1ccc2[nH]c3c(c2c1)CCN(c1nc2ccc(Br)cc2s1)C3 [4p, 2-(6-Bromo-1,3-benzothiazol-2-yl)-6-chloro-2,3,4,9-tetrahydro-1H-pyrido[3,4-b]indole] | retained the RMA activity | – |
| FC(F)(F)Oc1ccc2nc(N3CCc4c([nH]c5ccc(Cl)cc45)C3)sc2c1 [4t, 6-Chloro-2-[6-(trifluoromethoxy)-1,3-benzothiazol-2-yl]-2,3,4,9-tetrahydro-1H-pyrido[3,4-b]indole] | lost the RMA activity completely | – |
| Clc1ccc2[nH]c3c(c2c1)CCN(c1nc2cccc(Cl)c2s1)C3 [4u, 6-Chloro-2-(7-chloro-1,3-benzothiazol-2-yl)-2,3,4,9-tetrahydro-1H-pyrido[3,4-b]indole] | reduced RMA activity | – |
| Clc1ccc2sc(N3CCc4c([nH]c5ccc(Cl)cc45)C3)nc2c1 [4v, 6-Chloro-2-(5-chloro-1,3-benzothiazol-2-yl)-2,3,4,9-tetrahydro-1H-pyrido[3,4-b]indole] | no RMA activity | – |
| Clc1ccc2[nH]c3c(c2c1)CCN(c1nc2c(Cl)cccc2s1)C3 [4w, 6-Chloro-2-(4-chloro-1,3-benzothiazol-2-yl)-2,3,4,9-tetrahydro-1H-pyrido[3,4-b]indole] | maintained similar RMA activity | – |
| Clc1cc(Cl)c2nc(N3CCc4c([nH]c5ccc(Cl)cc45)C3)sc2c1 [4x, 6-Chloro-2-(4,6-dichloro-1,3-benzothiazol-2-yl)-2,3,4,9-tetrahydro-1H-pyrido[3,4-b]indole] | – | antibacterial activity, MIC (in words) [1]: excellent MICs |
| Clc1ccc2[nH]c3c(c2c1)CCN(c1nc2c(Cl)c(Cl)c(Cl)cc2s1)C3 [4y, 6-Chloro-2-(4,5,6-trichloro-1,3-benzothiazol-2-yl)-2,3,4,9-tetrahydro-1H-pyrido[3,4-b]indole] | – | antibacterial activity, MIC (in words) [1]: excellent MICs |
| Cc1nnc(SCC2=C(C(=O)O)N3C(=O)[C@@H](NC(=O)Cn4cnnn4)[C@H]3SC2)s1 [Cefazolin, reference compound] | – | MIC [1, 9]: 256 µg/mL (≈ 563 µM) |
| CO/N=C(\C(=O)N[C@@H]1C(=O)N2C(C(=O)O)=C(COC(N)=O)CS[C@H]12)c1ccco1 [Cefuroxime, reference compound] | – | MIC [1]: 256 µg/mL (≈ 603 µM); MIC [1, 9]: 128 µg/mL (≈ 302 µM) |
| O=C(O)C1CN(c2nc3ccc(Cl)cc3s2)Cc2[nH]c3ccc(Cl)cc3c21 (stereo not shown) [compound 8, 6-Chloro-2-(6-chlorobenzo[d]thiazol-2-yl)-2,3,4,9-tetrahydro-1H-pyrido[3,4-b]indole-4-carboxylic acid] | significantly decreased or abolished | – |
| CN(C)C(=O)C1CN(c2nc3ccc(Cl)cc3s2)Cc2[nH]c3ccc(Cl)cc3c21 (stereo not shown) [compound 9, 6-Chloro-2-(6-chlorobenzo[d]thiazol-2-yl)-N,N-dimethyl-2,3,4,9-tetrahydro-1H-pyrido[3,4-b]indole-4-carboxamide] | significantly decreased or abolished | – |
